In ChEMBL document CHEMBL1128227, “Cosalane analogues with enhanced potencies as inhibitors of HIV-1 protease and integrase” (J Med Chem, 1995):

Tests used:
CCRF-CEM [1] = assay: Cytotoxical effect against CEM cell lines was determined by reduction of cellular viability; assay type: functional; details: Homo sapiens
Method in brief: (§1)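 Compounds tested as ammonium salts. Cytotoxicity in CEM-SS, MT-4 or PBL cultures taken from the reduction in cellular viability. Values are means of at least two separate experiments.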

HEL [2] = assay: Antiviral activity was determined against (Herpes simplex virus -2) by concentration required to reduce virus induced cytopathogenicity by 50%.; assay type: functional, cell-based; details: Homo sapiens
HEL [3] = assay: Antiviral activity was determined against Herpes simplex virus -1 TK- in HEL cells by measuring concentration required to reduce virus induced cytopathogenicity by 50%.; assay type: functional, cell-based; details: Homo sapiens
HEL [4] = assay: Antiviral activity was determined against Herpes simplex virus -1 TK-/TK+ in HEL cells by measuring concentration required to reduce virus induced cytopathogenicity by 50%.; assay type: functional, cell-based; details: Homo sapiens
HEL [5] = assay: Antiviral activity was determined against Herpes simplex virus -1 in HEL cells by measuring concentration required to reduce virus induced cytopathogenicity by 50%.; assay type: functional, cell-based; details: Homo sapiens
HEL [6] = assay: Antiviral activity was determined against Human cytomegalovirus (strain Davis) in HEL cells by measuring concentration required to reduce virus induced cytopathogenicity by 50%.; assay type: functional, cell-based
HEL [7] = assay: Antiviral activity was determined against Vaccinia virus in HEL cells by measuring concentration required to reduce virus induced cytopathogenicity by 50%.; assay type: functional, cell-based; details: Homo sapiens
HEL [8] = assay: Antiviral activity was determined against Vesicular stomatitis virus in HEL cells by measuring concentration required to reduce virus induced cytopathogenicity by 50%.; assay type: functional, cell-based; details: Homo sapiens
HEL [9] = assay: Antiviral activity against HEL cells by measuring minimum cytotoxic concentration that causes a microscopically detectable alteration of normal cell morphology after 2 day of treatment.; assay type: functional; details: Homo sapiens, 48 h
[10] = biological target: Human immunodeficiency virus type 1 integrase (Human immunodeficiency virus 1, UniProt Q7ZJM1); assay: Inhibition of HIV -1 Integrase
Method in brief: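 Purified HIV-1 integrase. 3'-processing and strand-transfer (integration) activities were measured with synthetic double-stranded oligonucleotides mimicking viral DNA ends. Compounds tested as ammonium salts. Values are means of at least two experiments.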

MOLT-4 [11] = assay: Giant cell formation between HIV-1 (HTLV-IIIB) infected HUT-78 cells and uninfected MOLT-4(clone-8)cells; assay type: functional, cell-based; details: Homo sapiens
Method in brief: (§2)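 Syncytium assay: HUT-78 cells persistently infected with HIV-1 (HTLV-IIIB) or HIV-2 (LAV-2ROD) were co-cultured with uninfected MOLT-4 (clone 8) cells, and giant-cell formation was scored. Compounds tested as ammonium salts. Values are means of at least two experiments.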

MOLT-4 [12] = assay: Giant cell formation between HIV-2 (LAV-2 rod) infected HUT-78 cells and uninfected MOLT-4(clone-8)cells; assay type: functional, cell-based; details: Homo sapiens; method in brief: as §2
MT4 [13] = assay: Cytotoxical effect against MT-4 cell lines was determined by reduction of cellular viability; assay type: functional; details: Homo sapiens; method in brief: as §1
MT4 [14] = assay: Viral cytopathicity against HIV -2 (LAV-2 rod)strain determined in MT-4 cells; assay type: functional, cell-based; details: Homo sapiens
MT4 [15] = assay: Viral cytopathicity against HIV -I (HTLV-IIIb) strain determined in MT-4 cells; assay type: functional, cell-based; details: Homo sapiens
[16] = biological target: Human immunodeficiency virus type 1 protease (Human immunodeficiency virus 1, UniProt Q72874); assay: Inhibition of HIV -1 protease
Method in brief: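 Purified HIV-1 protease with the peptide substrate Ala-Ser-Glu-Asn-Tyr-Pro-Ile-Val-Glu-amide. Cleavage quantified by reverse-phase HPLC. Compounds tested as ammonium salts. Values are means of at least two experiments.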

Homo sapiens [17] = organism: Homo sapiens; assay: Inhibition of p24 production in Peripheral blood lymphocytes; assay type: functional, organism-based
Method in brief: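 Phytohemagglutinin-stimulated peripheral blood lymphocytes infected with HIV-1 WUJO. Read-out is virion-associated p24 production. Compounds tested as ammonium salts. Values are means of at least two experiments.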

Homo sapiens [18] = organism: Homo sapiens; assay: Cytotoxical effect against PBL cell lines was determined by reduction of cellular viability; assay type: functional; method in brief: as §1
CCRF-CEM [19] = assay: Cytotoxical effect against CEM cell lines was determined by reduction of cellular viability. data represent mean value of at least two separate experiments.; assay type: functional; details: Homo sapiens; method in brief: as §1
HEL [20] = assay: Anti viral activity against HEL cytotoxicity by minimum cytotoxic concentration that causes a microscopically detectable alteration of normal cell morphology after 2 day of treatment.; assay type: functional; details: Homo sapiens, 48 h
HeLa [21] = assay: Anti viral activity against HeLa cytotoxicity by minimum cytotoxic concentration that causes a microscopically detectable alteration of normal cell morphology after 2 day of treatment.; assay type: functional; details: Homo sapiens, 48 h
HeLa [22] = assay: Antiviral activity was determined against Respiratory syncytial virus(strain Long) in HeLa cells by measuring concentration required to reduce virus induced cytopathogenicity by 50%.; assay type: functional, cell-based; details: Homo sapiens
Method in brief: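 RSV cytopathicity in HeLa cells. Compound added immediately after virus infection and left in the culture. Virus-induced cytopathogenicity scored at day 5 post-infection. IC50 in μg/mL.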

MOLT-4 [23] = assay: Gaint cell formation between HIV-1 (HTLV-IIIB) infected HUT-78 cells and uninfected MOLT-4(clone-8)cells; assay type: functional, cell-based; details: Homo sapiens; method in brief: as §2
MOLT-4 [24] = assay: Gaint cell formation between HIV-2 (LAV-2 rod) infected HUT-78 cells and uninfected MOLT-4(clone-8)cells; assay type: functional, cell-based; details: Homo sapiens; method in brief: as §2
MT4 [25] = assay: Cytotoxical effect against MT-4 cell lines was determined by reduction of cellular viability. data represent mean value of at least two separate experiments.; assay type: functional; details: Homo sapiens; method in brief: as §1
MDCK [26] = assay: Anti viral activity against MDCK cytotoxicity by minimum cytotoxic concentration that causes a microscopically detectable alteration of normal cell morphology after 2 day of treatment.; assay type: functional; details: Canis lupus familiaris, 48 h
MDCK [27] = assay: Antiviral activity was determined against Influenza virus A(strain Ishikawa) in MDCK cells by measuring concentration required to reduce virus induced cytopathogenicity by 50%.; assay type: functional, cell-based; details: Canis lupus familiaris
Method in brief: (§3)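 Tested in MDCK cells, with compound applied right after infection and left on. Cytopathic effect of influenza A (Ishikawa) or B (Singapore) was read at day 5 pi. IC50 is the concentration halving cytopathogenicity, in µg/mL.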

MDCK [28] = assay: Antiviral activity was determined against Influenza virus B(strain Singapore) MDCK cells by measuring concentration required to reduce virus induced cytopathogenicity by 50%.; assay type: functional, cell-based; details: Canis lupus familiaris; method in brief: as §3
Homo sapiens [29] = organism: Homo sapiens; assay: Cytotoxical effect against PBL cell lines was determined by reduction of cellular viability. data represent mean value of at least two separate experiments.; assay type: functional; method in brief: as §1
Vero [30] = assay: Anti viral activity against Vero cellular cytotoxicity by minimum cytotoxic concentration that causes a microscopically detectable alteration of normal cell morphology after 2 day of treatment.; assay type: functional; details: Chlorocebus sabaeus, 48 h
Vero [31] = assay: Antiviral activity was determined against Junin virus in Vero cells by measuring concentration required to reduce virus induced cytopathogenicity by 50%.; assay type: functional, cell-based; details: Chlorocebus sabaeus
Vero [32] = assay: Antiviral activity was determined against Tacaribe virus in Vero cells by measuring concentration required to reduce virus induced cytopathogenicity by 50%.; assay type: functional, cell-based; details: Chlorocebus sabaeus
HeLa [33] = assay: Antiviral activity against HeLa cells by measuring minimum cytotoxic concentration that causes a microscopically detectable alteration of normal cell morphology after 2 day of treatment.; assay type: functional; details: Homo sapiens, 48 h
MDCK [34] = assay: Antiviral activity against MDCK cells by measuring minimum cytotoxic concentration that causes a microscopically detectable alteration of normal cell morphology after 2 day of treatment.; assay type: functional; details: Canis lupus familiaris, 48 h
Vero [35] = assay: Antiviral activity against Vero cells by measuring minimum cytotoxic concentration that causes a microscopically detectable alteration of normal cell morphology after 2 day of treatment.; assay type: functional; details: Chlorocebus sabaeus, 48 h

Sequence of Human immunodeficiency virus type 1 integrase (Q7ZJM1 whole entry): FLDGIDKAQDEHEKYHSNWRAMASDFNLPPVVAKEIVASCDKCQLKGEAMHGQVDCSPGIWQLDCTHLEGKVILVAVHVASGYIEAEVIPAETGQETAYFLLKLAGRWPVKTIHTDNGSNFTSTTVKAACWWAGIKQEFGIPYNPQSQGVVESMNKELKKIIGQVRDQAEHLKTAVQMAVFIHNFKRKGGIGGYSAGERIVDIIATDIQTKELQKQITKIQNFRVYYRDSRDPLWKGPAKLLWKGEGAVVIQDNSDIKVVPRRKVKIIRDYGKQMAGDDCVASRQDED

SMILES | CC50 (CCRF-CEM [1]) [µM] | IC50 (HEL [2]) | IC50 (HEL [3]) | IC50 (HEL [4]) | IC50 (HEL [5]) | IC50 (HEL [6]) | IC50 (HEL [7]) | IC50 (HEL [8]) | MCC (HEL [9]) [µg/mL] | IC50 [10] [µM] | IC50 (MOLT-4 [11]) [µM] | IC50 (MOLT-4 [12]) [µM] | CC50 (MT4 [13]) [µM] | IC50 (MT4 [14]) [µM] | IC50 (MT4 [15]) [µM] | IC50 [16] [µM] | IC50 (Homo sapiens [17]) [µM] | CC50 (Homo sapiens [18]) [µM] | IC50 (HeLa [22]) | IC50 (MDCK [27]) | further results
CC(C)CCCC(C)[C@H]1CC[C@H]2[C@@H]3CCC4C[C@@H](CCC=C(c5cc(Cl)c(O)c(C(=O)O)c5)c5cc(Cl)c(O)c(C(=O)O)c5)CC[C@]4(C)[C@H]3CC[C@]12C (stereo not given in full) | > 200 | 7.4 µg/mL | > 20 µg/mL | 20 µg/mL | 10 µg/mL | 2.7 µg/mL | > 20 µg/mL | 10 µg/mL | > 100 | 25 | 25 | 25 | > 125 | 4 | 1.8 | 1.5 | 33 | 67 |  |  | 
CCCCCC=C(c1cc(Cl)c(O)c(C(=O)NO)c1)c1cc(Cl)c(O)c(C(=O)NO)c1 |  | > 5 µM | 5 µM | > 5 µM | 5 µM | > 5 µM | 5 µM | > 20 µM |  | 4 |  |  |  | > 40 | 21.9 | 58 | 112 |  | > 4 µM | > 4 µM | CC50 (CCRF-CEM [19]): 36.2 µM; CC50 (HEL [20]): 20 µM; CC50 (HeLa [21]): 4 µM; IC50 (MOLT-4 [23]): 8 µM; IC50 (MOLT-4 [24]): 40 µM; CC50 (MT4 [25]): > 40 µM; CC50 (MDCK [26]): 4 µM; IC50 (MDCK [28]): > 4 µM; CC50 (Homo sapiens [29]): 148 µM; CC50 (Vero [30]): 5 µM; IC50 (Vero [31]): > 2 µM; IC50 (Vero [32]): > 2 µM
CC(CCC=C(c1cc(Cl)c(O)c(C(=O)O)c1)c1cc(Cl)c(O)c(C(=O)O)c1)[C@H]1CC[C@H]2[C@@H]3CC[C@@H]4CCCC[C@]4(C)[C@H]3CC[C@]12C (stereo not given in full) | 69.5 | > 20 µg/mL | > 20 µg/mL | > 20 µg/mL | > 20 µg/mL | > 20 µg/mL | 13 µg/mL | > 20 µg/mL | 50 | 2.2 | 24 | 40 | 31.4 | > 31.3 | 27.2 | 1.5 | 39 | 135 | 4 µg/mL | > 12 µg/mL | MCC (HeLa [33]): 100 µg/mL; MCC (MDCK [34]): 20 µg/mL; IC50 (MDCK [28]): > 20 µg/mL; MCC (Vero [35]): 20 µg/mL; IC50 (Vero [31]): > 5 µg/mL; IC50 (Vero [32]): > 5 µg/mL
